Laboratory results from PubChem BioAssay AID588478 (ICCB-Longwood Screening Facility, Harvard Medical School, 2011).
In all, about 330,000 compounds went through this assay and about 1,100 (0.33%) were called active. The entries come from a sample that favours actives as a whole. Values without a mark were called inactive.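 How the source made its calls: active means mean inhibition over replicate wells above about 20% (limit read from the data); inactive means the rest.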

Molecular target: Ubiquitin carboxyl-terminal hydrolase isozyme L5 (Homo sapiens) (UniProt Q9Y5K5)
Sequence (Q9Y5K5 whole entry, looked up): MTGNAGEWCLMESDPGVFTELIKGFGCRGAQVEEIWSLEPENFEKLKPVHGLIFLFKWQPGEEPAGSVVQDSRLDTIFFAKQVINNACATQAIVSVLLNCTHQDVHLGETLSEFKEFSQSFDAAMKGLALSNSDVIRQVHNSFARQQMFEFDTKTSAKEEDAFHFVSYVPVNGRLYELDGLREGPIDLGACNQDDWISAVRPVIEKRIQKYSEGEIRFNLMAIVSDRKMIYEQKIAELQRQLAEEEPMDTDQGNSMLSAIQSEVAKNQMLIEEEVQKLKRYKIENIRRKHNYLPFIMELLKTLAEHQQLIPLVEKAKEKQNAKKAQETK
Experiment: inhibitors of human UCH37 deubiquitinase, primary screen, biochemical, Ub-AMC cleavage, fluorescence (AID 588478);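 further: 0% = compound-free wells with enzyme and 100% = wells lacking proteasome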
Details: purified proteasome/UCH37, Ub-AMC cleavage fluorescence; stronger effect = higher value; concentration not given here
Procedure, shortened: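 Material: human UCH37 enzyme supplied as purified proteasome complex / Amount: 0.15 nM proteasome as dispensed / Buffer or medium: pH 7.4 Tris-HCl (50 mM) with ovalbumin, ATP-MgCl2, DTT / Times: preincubation 30 min, reaction 25 min, room temperature / Technique: AMC fluorescence from Ub-AMC cleavage, excitation 355 nm, emission 460 nm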

SMILES	inhibition
O=C(NN=Cc1sc(N2CCCCC2)nc1-c1cccs1)C1CC1	-4.87%
COc1cc(C(C(=O)NC2CCCC2)N(C(=O)c2ccco2)c2ccccc2C(C)=O)cc(OC)c1OC (configuration not stated)	4.15%
N#Cc1ccc(OCC(=O)NN=C2CC(c3ccccc3)Oc3ccccc32)cc1 (configuration not stated)	6.87%
COc1cccc(/C=C/C(=O)OCC(=O)N2CCN(c3ccccc3)CC2)c1	-11.1%
N#CC(=NNc1cc(Cl)cc(Cl)c1)c1nnc2n1CCCCC2	3.3%
Cc1cc(/C=C2/C(=N)N3C(=NC2=O)SN=C3S(C)(=O)=O)c(C)n1-c1ccccc1	33.8% (active)
O=C(/C=C/c1ccccc1)c1ccoc1	35.8% (active)
COc1cccc(C2/C(=C(/O)c3ccc(F)cc3)C(=O)C(=O)N2CCN(C)C)c1 (configuration not stated)	26.3% (active)
O=C1c2ccccc2NC(c2ccco2)N1N=Cc1ccco1 (configuration not stated)	-3.31%
N#C/C(=C/c1ccc(N2CCOCC2)o1)C(=O)N1CCOCC1	33.4% (active)
Cc1cnc(NC(=O)c2ccccn2)s1	2.76%
N#C/C(=C\c1ccc(N2CCOCC2)o1)C(=O)N1CCOCC1	15.4%
COc1cc(OC)cc(C(=O)NN=Cc2ccoc2)c1	1.2%
C(=Nn1cnnc1)c1ccc(OCc2cccc3ccccc23)cc1	2.25%
C#CCOCCOCCOCCNc1nc(N2CCN(C(=O)[C@H](C(C)C)n3cc(CCO)nn3)CC2)nc(N2CCN(C(=O)[C@H](C(C)C)n3cc(CCO)nn3)CC2)n1	0.233%
CC(OC(=O)c1ccc(Cl)cc1O)C(=O)NCCC1=CCCCC1 (configuration not stated)	-2.32%
CC(=O)NC1CCCN(O)C(=O)C=C(C)CCOC(=O)C(NC(C)=O)CCCN(O)C(=O)C=C(C)CCOC(=O)C(NC(C)=O)CCCN(O)C(=O)C=C(C)CCOC1=O (configuration not stated)	-0.932%
COCc1c(C)cc(C)c(C=NO)c1C	3.47%
COC(=O)c1nn(-c2ccccc2)c(Sc2ccc(Cl)cc2)c1C=NO	-1.82%
CC(C)(C)c1cc(=O)n2c(nc3ccccc32)[nH]1	-27.1%
COc1ccc(CC(=O)Nc2cccc(C(C)=NNC(=O)c3cccc([N+](=O)[O-])c3)c2)cc1	2.24%
CC1(C)CC(=O)CC(=NNC(=O)c2ccc(-c3ccccc3)cc2)C1	3.09%
O=C(CN(Cc1ccccc1)S(=O)(=O)c1ccc2c(c1)OCCO2)NN=Cc1cccc(Br)c1	0.583%
C#CCOCCOCCOCCNc1nc(N2CCN(C(=O)[C@H](CCCN=C(N)N)n3cc(C(N)[C@@H](C)CC)nn3)CC2)nc(N2CCN(C(=O)[C@H](CO)n3cc([C@@H](N)C(C)C)nn3)CC2)n1 (some centres not stated)	3.95%
CC(C)(C)n1c(=O)[nH]c2c(c1=O)CCC2	-4.38%
N#C/C(=C/c1ccc(N2CCCCC2)o1)C(=O)NCCc1c[nH]c2ccccc12	11.5%

SMILES	inhibition
C(=NNc1nc(-c2ccccc2)cs1)c1cccs1	-0.256%
CCN1C[C@@H]2[C@@H]3C(=O)N(C)C(=O)[C@@H]3[C@](C)(C1=O)N2C(=O)c1ccccc1	1.29%
CC(=NNc1ccccc1)c1c(O)cc(C)oc1=O	2.24%
CCOC(=O)c1cccc(NC(=O)CCOc2ccccc2)c1	0.512%
Nc1nonc1C(=O)NN=Cc1ccc(-c2cccc([N+](=O)[O-])c2)o1	9.92%
O=C(NC1CCCC1)C(c1ccc(N2CCOCC2)cc1)N(C(=O)c1ccco1)c1ccccc1F (configuration not stated)	38.4% (active)
COc1cc(NC(=O)COC(=O)c2ccc([N+](=O)[O-])s2)cc(OC)c1OC	70.6% (active)
O=C(NN=C/C(Br)=C/c1ccccc1)NC1CCCCC1	4.04%
Cc1ccc(C=NNC(=O)CNC(=O)COc2ccccc2)o1	6.97%
COC(=O)c1ccccc1-c1ccc(C=NNC(N)=O)o1	-17.5%
O=C(CC1OC(=O)c2ccccc21)NC1CCCCC1 (configuration not stated)	26% (active)
CCOC(=O)c1c(C)nc(-c2ccccc2)nc1NC(=O)C(C)C	2.52%
O=S1(=O)CCC(=NNc2ccc(C(F)(F)F)cn2)c2cc(F)ccc21	0.609%
Cc1[nH]c2ccccc2c1/C=C(/C#N)C(=O)NC(C)C	11.3%
CNC(=O)C(C#N)=c1sc(=CC(=O)OC)c(=O)n1-c1ccccc1	3.97%
COc1ccc(Br)cc1C=Nn1c(COc2ccccc2)n[nH]c1=S	3.72%
O=C(OCC(=O)N1CCN(c2ccccc2)CC1)c1ccc([N+](=O)[O-])s1	61.3% (active)
CCOC(=O)C1=C(C)N=c2sc(=Cc3ccncc3)c(=O)n2C1c1ccc2c(c1)OCO2 (configuration not stated)	-0.871%
COc1ccc2c(c1)c(C(=O)NN=Cc1ccc(Br)cc1)c(C)n2C	2.61%
O=C(O)C(c1ccccc1)N1C(=O)/C(=C\c2ccc(-c3cccc(Cl)c3)o2)SC1=S (configuration not stated)	37.5% (active)
CCCn1nc(Oc2nc(NC(C)C)nc(N(C)C)n2)ccc1=O	6.24%
COc1ccc(CCNC(=O)CSc2nc(C)nc3c2oc2ccccc23)cc1OC	1.13%
Cc1cc(C)c(COc2ccc(C=Nn3c(C)n[nH]c3=S)cc2)c(C)c1	2.64%
Cc1nnc(SCC(=O)N(C(C)C)C(C)C)nc1C	32.8% (active)
O=C(N[C@@H](Cc1ccccc1)C(=O)OCc1ccccc1)c1nc[nH]c1C(=O)N[C@@H](Cc1ccccc1)C(=O)OCc1ccccc1	31.8% (active)
CC(C)[C@H](NC(=O)OCc1ccccc1)C(=O)OCc1ccccc1	0.329%
